Test results as given in ChEMBL document CHEMBL5705892, “MK-2206, an allosteric Akt inhibitor, enhances antitumor efficacy by standard chemotherapeutic agents or molecular targeted drugs in vitro and in vivo” (Mol Cancer Ther, 2010).
Calls of active or inactive are those of the source. The calls are words filed in the database; no cut-off is given here.

Assays:
[1] = Toxicity in human PC-3 cells xenografted CD1 nude mouse assessed as body weight loss at 120 mg/kg, po administered 3 times per week for 2 weeks measured on day 15; format: organism-based; conditions: in vivo, 360 h, time 15 day
Method in brief: (§1)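 Male CD1-nude mice with s.c. PC-3 tumours (50% Matrigel/50% PBS, left flank), randomized at mean 0.2 cm³, n=5/group, treated from 25 d post-implant. Body weight monitored versus vehicle-only controls.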

UMC-11 = assay: Induction of apoptosis in human UMC-11 cells assessed as fold induction of capsase-3/7 activity measured after 24 to 48 hrs in presence of gemcitabine by caspase-glo 3/7 assay; format: functional; conditions: time 24-48 hrs
[2] = Toxicity in human PC-3 cells xenografted CD1 nude mouse assessed as body weight loss at 120 mg/kg, po administered 3 times per week for 2 weeks starting 24 hrs post docetaxel treatment and measured during compound dosing relative to control; format: organism-based; conditions: in vivo, 336 h; method in brief: as §1
NCI-H292 = assay: Antitumor activity against human NCI-H292 cells xenografted in CD-1 mouse assessed as tumor growth suppression at 360 mg/kg, po administered once a week for 2 weeks starting 2 hrs post-erlotinib treatment and measured twice a week during compound dosing by caliper method; format: functional, organism-based
Method in brief: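 Female CD1-nude mice carried s.c. NCI-H292 cells in Matrigel/PBS and were randomized at 0.2 cm³, n = 5. […] MK-2206 (30% Captisol) was given 2 h later at 120 mg/kg po on days 0, 2, 4, 7, 9, 11, or at 360 mg/kg on days 0 and 7. Control received vehicle. Caliper volume twice weekly.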

[3] = Toxicity in human HCC70 cells xenografted CB17/icr SCID mouse assessed as mortality at 120 mg/kg, po administered 3 times per week for 3 weeks starting 2 hrs post-lapatinib treatment and measured during compound dosing; format: organism-based; conditions: in vivo, 504 h
Method in brief: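 HCC70 cells in 50% Matrigel/PBS injected s.c. into flank of female C.B-17/ICR-scid mice; dosing began after 3 wk, groups randomized at mean tumour 0.2 cm³ (n = 5). Lapatinib 100 mg/kg p.o. in distilled water, 5 d/wk for 3 wk; MK-2206 in 30% Captisol p.o. 3×/wk for 3 wk, given 2 h after lapatinib. Body weight and physical signs monitored throughout.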

HCC70 [4] = assay: Synergistic antiproliferative activity against human HCC70 cells assessed as combination index at ED75 measured after 72 hrs in presence of lapatinib by celltiter-glo assay; format: functional
Method in brief: (§2)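 Cells grown in RPMI 1640 with 10% heat-inactivated FBS at 37°C, 5% CO₂. Seeded at 2 to 3 × 10³ per well; drugs added 24 h later. […] Viability read as cellular ATP by CellTiter-Glo. CI calculated by Chou–Talalay from median-effect plots at ED50, ED75 and ED90.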

BT-474 [5] = assay: Synergistic antiproliferative activity against docetaxel pretreated human BT-474 cells assessed as combination index at ED90 measured after 72 hrs by celltiter-glo assay; format: functional
[6] = Toxicity in human NCI-H292 cells xenografted CD-1 mouse assessed as weight loss at 120 mg/kg, po administered 3 times per week for 2 weeks starting 2 hrs post-erlotinib treatment and measured on day 16; format: organism-based; conditions: in vivo, 384 h, time 16 day
Method in brief: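 Female CD1-nude mice bearing s.c. NCI-H292 tumours (cells in 50% Matrigel/50% PBS, left flank), randomized at mean 0.2 cm³, n=5/group. Body weight monitored; treatment period ended day 16.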

NCI-N87 [7] = assay: Synergistic antiproliferative activity against human NCI-N87 cells assessed as combination index at ED50 measured after 72 hrs in presence of lapatinib by celltiter-glo assay; format: functional
BT-20 = assay: Synergistic antiproliferative activity against human BT-20 cells assessed as combination index at ED75 measured after 72 hrs in presence of docetaxel by celltiter-glo assay; format: functional; method in brief: as §2
SK-OV-3 = assay: Synergistic antiproliferative activity against lapatinib pretreated human SK-OV-3 cells assessed as combination index at ED50 measured after 72 hrs by celltiter-glo assay; format: functional
SK-BR-3 = assay: Synergistic antiproliferative activity against lapatinib pretreated human SK-BR-3 cells assessed as combination index at ED75 measured after 72 hrs by celltiter-glo assay; format: functional
NCI-N87 [8] = assay: Synergistic antiproliferative activity against human NCI-N87 cells assessed as combination index at ED90 measured after 96 hrs in presence of lapatinib by celltiter-glo assay; format: functional
NCI-N87 [9] = assay: Synergistic antiproliferative activity against lapatinib pretreated human NCI-N87 cells assessed as combination index at ED75 measured after 72 hrs by celltiter-glo assay; format: functional
[10] = Toxicity in human PC-3 cells xenografted CD1 nude mouse assessed as body weight loss at 120 mg/kg, po administered 3 times per week for 2 weeks starting 24 hrs post docetaxel treatment and measured on day 15; format: organism-based; conditions: in vivo, 360 h, time 15 day; method in brief: as §1
MDA-MB-468 = assay: Synergistic antiproliferative activity against human MDA-MB-468 cells assessed as combination index at ED75 treated 24 hrs prior to lapatinib and measured after 72 hrs by celltiter-glo assay; format: functional; conditions: time 96 hrs
HCC70 [11] = assay: Antitumor activity against human HCC70 cells xenografted in CB17/icr SCID mouse assessed as reduction in tumor volume at 120 mg/kg, po administered 3 times per week for 3 weeks and measured twice a week during compound dosing by caliper method; format: functional, organism-based
Method in brief: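 Female C.B-17/ICR-scid mice were given s.c. HCC70 cells in 50% Matrigel/50% PBS in the left flank. They were randomized at a mean tumor size of 0.2 cm³, n = 5 per group. Lapatinib (distilled water) was given at 100 mg/kg po, 5 d/wk for 3 wk. MK-2206 (30% Captisol) was given at 120 mg/kg po, 3×/wk, 2 h after lapatinib. Calipers twice weekly; volume = […] × 0.5.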

[12] = molecular target: RAC-alpha serine/threonine-protein kinase (Homo sapiens) (UniProt P31749); assay: Inhibition of AKT in human HCC827 cells assessed as reduction in S6 phosphorylation at S240/S244 residues at 5 umol/L measured after 5 hrs in presence of erlotinib by Western blot analysis; format: cell-based; conditions: dose 5.0 µmol/L
BT-474 [13] = assay: Synergistic antiproliferative activity against human BT-474 cells assessed as combination index at ED90 preincubated for 24 hrs followed by compound washout and subsequent docetaxel addition and measured after 72 hrs by celltiter-glo assay; format: functional
Method in brief: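 Sequential schedule. Cells were seeded at 2 to 3 × 10³ per well in RPMI 1640 with 10% FBS and dosed 24 h after plating. They were exposed to the Akt inhibitor for 24 h, washed free of it, then given docetaxel for a further 72 h. Fixed concentration ratios spanned each agent's IC₅₀. ATP was read by CellTiter-Glo, and Chou–Talalay CI was calculated at ED50, ED75 and ED90.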

A-431 = assay: Synergistic antiproliferative activity against human A-431 cells assessed as combination index at ED75 measured after 72 hrs in presence of erlotinib by celltiter-glo assay; format: functional
Method in brief: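 Cells were seeded at 2–3 × 10³ per well in RPMI 1640 with 10% FBS. At 24 h, MK-2206 and the partner drug were added simultaneously at constant concentration ratios spanning each agent's IC₅₀, for 72 h. Growth was read as cellular ATP by CellTiter-Glo. CI was taken from median-effect plots of each agent alone and in combination (Chou–Talalay), at ED₅₀, ED₇₅ and ED₉₀.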

Chain of RAC-alpha serine/threonine-protein kinase (Homo sapiens) (P31749 whole entry): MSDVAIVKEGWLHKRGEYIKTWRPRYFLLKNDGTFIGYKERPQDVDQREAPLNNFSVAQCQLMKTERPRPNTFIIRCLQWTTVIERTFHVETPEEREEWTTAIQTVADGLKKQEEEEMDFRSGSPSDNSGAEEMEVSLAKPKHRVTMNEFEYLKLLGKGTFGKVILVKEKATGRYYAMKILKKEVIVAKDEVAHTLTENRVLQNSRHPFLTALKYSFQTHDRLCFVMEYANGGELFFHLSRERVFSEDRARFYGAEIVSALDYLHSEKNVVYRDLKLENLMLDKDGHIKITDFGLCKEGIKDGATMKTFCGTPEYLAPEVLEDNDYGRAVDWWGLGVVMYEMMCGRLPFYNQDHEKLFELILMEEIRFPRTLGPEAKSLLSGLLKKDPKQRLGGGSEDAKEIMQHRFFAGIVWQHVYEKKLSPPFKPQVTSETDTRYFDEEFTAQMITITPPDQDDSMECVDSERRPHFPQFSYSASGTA

Q: With `Cl.NC1(c2ccc(-c3nc4ccn5c(=O)[nH]nc5c4cc3-c3ccccc3)cc2)CCC1` as the compound, how does the Activity [1] read?
A: Non-Toxic

Q: What about the “fold change (FC)” value (UMC-11) of the same compound?
A: 1.2

Q: And the Activity [2]?
A: 9%

Q: What about the Activity (NCI-H292) of the same compound?
A: Active

Q: What about the Activity [3] of the same compound?
A: Non-Toxic

Q: What about the CI75 (HCC70 [4]) of the same compound?
A: 0.28

Q: What about the CI90 (BT-474 [5]) of the same compound?
A: 0.3

Q: And the Activity [6]?
A: Non-Toxic

Q: What about the CI50 (NCI-N87 [7]) of the same compound?
A: 0.45

Q: And the CI75 (BT-20)?
A: 0.7

Q: What about the CI50 (SK-OV-3) of the same compound?
A: 0.18

Q: What about the CI75 (SK-BR-3) of the same compound?
A: 0.18

Q: What about the CI90 (NCI-N87 [8]) of the same compound?
A: 0.18

Q: What about the CI75 (NCI-N87 [9]) of the same compound?
A: 0.18

Q: What about the Activity [10] of the same compound?
A: Non-Toxic

Q: And the CI75 (MDA-MB-468)?
A: 0.18

Q: And the Activity (HCC70 [11])?
A: Active

Q: What about the inhibition [12] of the same compound?
A: Active

Q: And the CI90 (BT-474 [13])?
A: 1.6

Q: And the CI75 (A-431)?
A: 0.21
